Assay results from different studies.
Protocols differ between the studies behind these lines.

SMILES	species	medium	route	dose	notes	Tmax
CC(C)(O)c1ccccc1-c1ccc2[nH]c(/C=C/c3ccc(C(F)(F)F)cc3)nc2c1	male human	plasma	oral	225 mg	single dose, fasted	2.02 h
NS(=O)(=O)NCCNc1nonc1C(=NO)Nc1ccc(F)c(Br)c1	human	plasma	oral	300 mg	multiple doses, twice daily, steady state, patients	2 h
CO[C@@H]1[C@H](OC(=O)N2CC(CCN3CCOCC3)C2)CC[C@]2(CO2)[C@H]1[C@@]1(C)O[C@@H]1CC=C(C)C	human	plasma	subcutaneous	2.4 mg	single dose, healthy volunteers	0.25 h
CC(C)(Sc1ccncc1-c1ccc(C#N)c2ccccc12)C(=O)O	male human	plasma	oral	1 mg	multiple doses, once daily	0.5 h
COc1cc(N2CCC(N3CCN(C)CC3)CC2)ccc1Nc1ncnc(Nc2ccccc2S(=O)(=O)C(C)C)n1	human	plasma	oral	50 mg	multiple doses, patients	2.99 h
C#C[C@]1(COP(=O)(O)OP(=O)(O)OP(=O)(O)O)O[C@@H](n2cnc3c(N)nc(F)nc32)C[C@@H]1O	human	plasma	oral	30 mg	single dose	24 h
C[C@@H](Nc1cc(F)cc(F)c1)c1cc(C(=O)N(C)C)cc2c(=O)cc(N3CCOCC3)oc12	human	plasma	oral	60 mg	single dose, patients	1.27 h
CS(=O)(=O)CCC#N	human	plasma	oral	100 mg	multiple doses, once daily	1 h
C=CC(=O)N(C)CCOc1c(N)ncnc1-c1cc(F)cc(NC(=O)c2ccc(C3CC3)cc2F)c1C	human	blood	oral	400 mg	single dose, healthy volunteers	1.24 h
CCc1nc(C(N)=O)c(Nc2ccc(N3CCC(N4CCN(C)CC4)CC3)c(OC)c2)nc1NC1CCOCC1	human	plasma	oral	40 mg	multiple doses, patients	4.01 h
CCc1nc2c(C)cc(N3CCN(CC(=O)N4CC(O)C4)CC3)cn2c1N(C)c1nc(-c2ccc(F)cc2)c(C#N)s1	human	plasma	oral	20 mg	fed, healthy volunteers	1 h
CCO[C@H]1CCN(Cc2c(OC)cc(C)c3[nH]ccc23)[C@H](c2ccc(C(=O)O)cc2)C1	human	plasma	oral	25 mg	multiple doses, twice daily, patients	2 h
Cn1cc(-c2ccc(S(=O)(=O)[C@@H]3C[C@@H](C(=O)NC4(C#N)CC4)N(C(=O)C4(C(F)(F)F)CC4)C3)c(C(F)(F)F)c2)cn1	human	plasma	oral	1 mg	single dose, fasted, healthy volunteers	4 h
C[C@@]1(c2cc(NC(=O)c3ccc(C#N)cn3)ccc2F)C=CSC(N)=N1	human	plasma	oral	1 mg	single dose	0.89 h
O=C(Nc1c(Cl)cncc1Cl)c1ccc(OC(F)F)c(OCC2CC2)c1	human	plasma	oral	0.375 mg	single dose	0.5 h
c1cnc2ccc(Nc3nc(NC4CC4)c4nc[nH]c4n3)cc2c1	human	plasma	oral	200 mg/m²	patients	5.7 h
COc1ccc([C@@H]2CN(C(=O)[C@@H](O)CO)C[C@@]2(C)[C@@H](C)O)cc1OC1CN(c2ccc(C)cn2)C1	human	plasma	oral	0.5 mg	single dose, healthy volunteers	1.5 h
CC(C)n1cc(C#N)c2cc(-n3cc(C(=O)O)cn3)ccc21	human	plasma	oral	600 mg	multiple doses, once daily, steady state	3.5 h
Cc1nc(NC(=O)N2CCC[C@H]2C(N)=O)sc1-c1ccnc(C(C)(C)C(F)(F)F)c1	human	plasma	oral	400 mg	patients	2 h
